Experimental data taken from ChEMBL document CHEMBL1135407, “Structure-based design of a parallel synthetic array directed toward the discovery of irreversible inhibitors of human rhinovirus 3C protease” (J Med Chem, 2002).
pEC50: −log10 of the molar value.

Columns and labels:
HeLa = assay: 50% cytotoxic concentration required to inhibit HRV-14 infected H1HeLa cells; format: functional; details: Homo sapiens
[1] = target: T1, Human rhinovirus A protease (Human rhinovirus sp.) (UniProt Q4U254); assay: Rate of inactivation of Human Rhinovirus 14 (HRV14) Protease 3C
T1 sequence (whole entry): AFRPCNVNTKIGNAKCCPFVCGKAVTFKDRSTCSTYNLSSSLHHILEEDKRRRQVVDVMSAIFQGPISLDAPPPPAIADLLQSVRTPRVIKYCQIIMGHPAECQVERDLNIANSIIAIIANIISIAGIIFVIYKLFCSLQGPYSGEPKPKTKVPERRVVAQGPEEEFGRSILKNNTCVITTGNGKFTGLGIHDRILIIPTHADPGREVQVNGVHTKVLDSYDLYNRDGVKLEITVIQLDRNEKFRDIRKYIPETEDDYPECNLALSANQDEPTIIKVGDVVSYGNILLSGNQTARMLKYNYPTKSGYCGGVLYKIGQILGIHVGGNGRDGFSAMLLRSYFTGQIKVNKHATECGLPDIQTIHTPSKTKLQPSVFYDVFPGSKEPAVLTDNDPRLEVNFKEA
Procedure, shortened: (§1)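 Irreversible (Michael acceptor) inactivation of HRV-14 3C protease, reported as a second-order rate of inactivation in M^-1 sec^-1.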

[2] = target: T2, Human rhinovirus A protease (Human rhinovirus sp., UniProt Q4U254); assay: Inhibition of Human Rhinovirus 14 (HRV14) Protease 3C
T2 sequence (Q4U254 whole entry): T1 sequence (whole entry)

[3] = target: T1, Human rhinovirus A protease (Human rhinovirus sp.); assay: Ability to inactivate Human Rhinovirus 2 Protease 3C
[4] = target: T2, Human rhinovirus A protease; assay: 50% effective concentration required to inhibit Human Rhinovirus 10 Protease 3C
[5] = target: T2, Human rhinovirus A protease; assay: 50% effective concentration required to inhibit Human Rhinovirus 2 Protease 3C
[6] = target: T1, Human rhinovirus A protease (Human rhinovirus sp.); assay: Ability to inactivate Human Rhinovirus 16 Protease 3C
[7] = target: T2, Human rhinovirus A protease; assay: 50% effective concentration required to inhibit Human Rhinovirus 1A Protease 3C
[8] = target: T1, Human rhinovirus A protease (Human rhinovirus sp.); assay: Evaluated for the rate of inactivation of Human Rhinovirus 14 (HRV14) Protease 3C; procedure, shortened: as §1
[9] = target: T2, Human rhinovirus A protease; assay: 50% effective concentration required to inhibit Human Rhinovirus 89 Protease 3C
[10] = target: T2, Human rhinovirus A protease; assay: 50% effective concentration required to inhibit Human Rhinovirus 16 Protease 3C
[11] = target: T1, Human rhinovirus A protease (Human rhinovirus sp.); assay: Ability to inactivate Human Rhinovirus 89 Protease 3C

CCOC(=O)/C=C/[C@H](C[C@@H]1CCNC1=O)NC(=O)/C=C/c1ccc2c(c1)OCO2 was tested, and the CC50 (HeLa) was greater than 10000 nM, the K obs / 1 [1] was 1960 M⁻¹ s⁻¹ and the pEC50 [2] was 5.74.
For CCOC(=O)/C=C/[C@H](C[C@@H]1CCNC1=O)NC(=O)C1=Cc2ccccc2OC1, the CC50 (HeLa) was greater than 100000 nM, the K obs / 1 [1] was 886 M⁻¹ s⁻¹ and the pEC50 [2] was 5.92.
CCOC(=O)/C=C/[C@H](C[C@@H]1CCNC1=O)NC(=O)c1cc(-c2ccccc2)oc1C gave a CC50 (HeLa) greater than 100000 nM, a K obs / 1 [1] of 4740 M⁻¹ s⁻¹ and a pEC50 [2] of 5.71.
In the case of CCOC(=O)/C=C/[C@H](C[C@@H]1CCNC1=O)NC(=O)/C=C/c1cc2c(cc1Br)OCO2, the CC50 (HeLa) was greater than 100000 nM, the K obs / 1 [1] was 14400 M⁻¹ s⁻¹ and the pEC50 [2] was 6.31.
CCOC(=O)/C=C/[C@H](C[C@@H]1CCNC1=O)NC(=O)C1=Cc2cc(Cl)ccc2OC1 was tested, and the K obs / 1 [3] was 385 M⁻¹ s⁻¹, the pEC50 [4] was 6.34 and the pEC50 [5] was 6.19. The CC50 (HeLa) was greater than 100000 nM, the K obs / 1 [1] was 19700 M⁻¹ s⁻¹ and the K obs / 1 [6] was 2200 M⁻¹ s⁻¹. The pEC50 [7] was 5.29 and the pEC50 [2] was 6.80.
CCOC(=O)/C=C/[C@H](C[C@@H]1CCNC1=O)NC(=O)/C=C/c1cc(Br)ccc1Br gave a K obs / 1 [1] of 6850 M⁻¹ s⁻¹.
CCOC(=O)/C=C/[C@H](C[C@@H]1CCNC1=O)NC(=O)/C=C/c1ccc(C)c(Br)c1 gave a CC50 (HeLa) greater than 10000 nM, a K obs / 1 [1] of 4080 M⁻¹ s⁻¹ and a pEC50 [2] of 5.89.
Compound CCOC(=O)/C=C/[C@H](C[C@@H]1CCNC1=O)NC(=O)/C=C/c1cccc(Br)c1 has a K obs / 1 [8] of 2560 M⁻¹ s⁻¹, a CC50 (HeLa) greater than 10000 nM and a pEC50 [2] of 5.85.
CCOC(=O)/C=C/[C@H](C[C@@H]1CCNC1=O)NC(=O)c1ccc2cc(C)ccc2c1 showed a CC50 (HeLa) greater than 100000 nM, a K obs / 1 [1] of 5000 M⁻¹ s⁻¹ and a pEC50 [2] of 6.06.
With CCOC(=O)/C=C/[C@H](CCC(N)=O)NC(=O)C(Cc1ccccc1)NC(=O)[C@H](CC(C)C)NC(=O)OCc1ccccc1 (stereo partly specified) the K obs / 1 [3] was 2000 M⁻¹ s⁻¹, the pEC50 [9] was 5.20 and the pEC50 [4] was 6.22. The pEC50 [5] was 5.80, the CC50 (HeLa) was greater than 100000 nM and the pEC50 [10] was 5.64. It also gave a K obs / 1 [1] of 25000 M⁻¹ s⁻¹, a K obs / 1 [11] of 3440 M⁻¹ s⁻¹ and a K obs / 1 [6] of 6530 M⁻¹ s⁻¹. For the same compound, the pEC50 [2] was 6.27.
CCOC(=O)/C=C/[C@H](C[C@@H]1CCNC1=O)NC(=O)c1ccc2ccccc2c1 showed a K obs / 1 [3] of 110 M⁻¹ s⁻¹, a pEC50 [5] of 5.85 and a CC50 (HeLa) greater than 100000 nM. The K obs / 1 [1] was 1090 M⁻¹ s⁻¹ and the pEC50 [2] was 6.82.
In the case of CCOC(=O)/C=C/[C@H](C[C@@H]1CCNC1=O)NC(=O)c1ccc2ccc(Br)cc2c1, the CC50 (HeLa) was greater than 50000 nM, the K obs / 1 [1] was 31400 M⁻¹ s⁻¹ and the pEC50 [2] was 6.74.
CCOC(=O)/C=C/[C@H](C[C@@H]1CCNC1=O)NC(=O)C1=Cc2cc(Br)ccc2OC1 showed a K obs / 1 [3] of 372 M⁻¹ s⁻¹, a pEC50 [4] of 6.26 and a CC50 (HeLa) greater than 100000 nM. For the same compound, the K obs / 1 [1] was 25000 M⁻¹ s⁻¹ and the pEC50 [2] was 6.74.
Compound CCOC(=O)/C=C/[C@H](C[C@@H]1CCNC1=O)NC(=O)/C=C/c1ccc(F)c(Br)c1 has a CC50 (HeLa) greater than 100000 nM, a K obs / 1 [1] of 2860 M⁻¹ s⁻¹ and a pEC50 [2] of 6.20.
